Screening results (PubChem BioAssay)
This excerpt belongs to a sample that is enriched for hits.
INS-1E ATP HTS = preserves ATP levels in cytokine-treated INS-1E cells; INS-1E cytokine-induced death, ATP luminescence, 48 h; normalised: neutral wells 0, positive control 100; AID 488910; 0.1% of 20,000 active; protection from cytokine-induced ATP loss, % at 10 µM;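 active = mean replicate protection from cytokine-induced ATP loss at least 50% and at least 75% of replicates each reaching 50%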
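Material: INS-1E rat cells; Quantity: 8000 cells/well; Buffer or medium: phenol-red-free RPMI with 5% fetal bovine serum; Probe or stimulus: cytokine cocktail of IFN-γ, TNF-α and IL-1β; Compound dosing: single test concentration per compound, delivered by pin transfer; Incubation: 48 h co-treatment, 10 min post-lysis read; Signal: CellTiter-Glo luminescence.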
A1 apoptosis 2 = compounds inhibiting A1, read as caspase activation; caspase activation, % (no concentration beside the values); MEF A1-2A-BIM cells, caspase-Glo luminescence, 3 h; percent of clofoctol response, DMSO zero; 24,000 tested, under 10 active; in the data active = caspase activation above about 5.9%
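Evaluation: Caspase-3/7 activity from luminescence increase | Assay system: A1-2A-BIM mouse embryonic fibroblasts | Quantity: 2500 MEF cells/well | Medium: RPMI-1640 plus 10% FBS | Detection: Caspase-Glo 3/7 luminescence, 1 h at room temperature | Dosing: 50 nL compound per well, pinned | Timing: Cells settled overnight, compound exposure 3 h at 37 °C, 5% CO2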
T cruzi HTS = intracellular Trypanosoma cruzi inhibition | activity score (inhibition), % at 5.01 µM | intracellular Trypanosoma cruzi in host cells, plate reader | 4.9% of 22,000 active; in the data active = activity score above about 55%;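 also: parasites and compound incubated about four days before reading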
Each line names hits and unclear results; the compound was inactive in the other large screens.

O=C(CCCCCCC(=O)Nc1ccccc1O)N/N=C/C1=CCCCC1	none
Cc1c(NC(=O)/C(C#N)=C/c2cccc([N+](=O)[O-])c2)c(=O)n(-c2ccccc2)n1C	none (no result: INS-1E ATP HTS, T cruzi HTS)
C[C@H](CO)N1C[C@H](C)[C@H](CN(C)S(=O)(=O)c2cccs2)Oc2c(NC(=O)c3cnccn3)cccc2C1=O	T cruzi HTS 68.7 (no result: A1 apoptosis 2)
COc1ccc(S(=O)(=O)Nc2ccc3c(c2)CC(=O)N([C@H](C)CO)C[C@@H](C)[C@@H](CN(C)Cc2ccc(Cl)c(Cl)c2)O3)cc1	T cruzi HTS 55
C[C@@H]1CN([C@@H](C)CO)C(=O)c2cccc(NC(=O)c3nc4ccccc4s3)c2O[C@H]1CN(C)S(=O)(=O)c1ccc(Cl)cc1	none (no result: A1 apoptosis 2)
C[C@H](CO)N1C[C@H](C)[C@H](CN(C)S(=O)(=O)c2ccc(F)cc2)Oc2ccc(NC(=O)Nc3ccc(C(F)(F)F)cc3)cc2C1=O	none (no result: INS-1E ATP HTS)
C[C@H]1CN([C@@H](C)CO)C(=O)c2cccc(NC(=O)c3ccncc3)c2O[C@H]1CN(C)C(=O)Nc1ccc(F)cc1	T cruzi HTS 64 (no result: A1 apoptosis 2)
C[C@@H]1CN([C@@H](C)CO)C(=O)c2cc(NC(=O)Nc3ccc(C(F)(F)F)cc3)ccc2O[C@H]1CN(C)S(=O)(=O)c1ccc(F)cc1	none
CC(C)NC(=O)Nc1ccc2c(c1)CC(=O)N([C@H](C)CO)C[C@H](C)[C@H](CN(C)Cc1ccc(C(=O)Nc3ccccc3N)cc1)O2	T cruzi HTS 68.1 (no result: A1 apoptosis 2)
C[C@@H]1CN([C@H](C)CO)C(=O)Cc2cc(NC(=O)Cc3cn(C)c4ccccc34)ccc2O[C@H]1CN(C)Cc1ccc(C(F)(F)F)cc1	T cruzi HTS 63
C[C@H](CO)N1C[C@H](C)[C@H](CN(C)C(=O)Nc2cccc3ccccc23)Oc2ncc(-c3cc4ccccc4o3)cc2C1=O	T cruzi HTS 70.7 (no result: INS-1E ATP HTS)
C=C(C)[C@@H]1CC=C(/C=N/NC(=O)c2ccc(C(=O)NO)cc2)CC1	none (no result: A1 apoptosis 2)
C[C@@H]1CN([C@H](C)CO)C(=O)c2cccc(NC(=O)c3nc4ccccc4s3)c2O[C@@H]1CN(C)Cc1ccc(C(=O)Nc2ccccc2N)cc1	none (no result: INS-1E ATP HTS, T cruzi HTS)
COC(=O)CCCCCCC(=O)N/N=C/[C@H](O)[C@@H](O)[C@H](O)CO	none
COc1ccc(S(=O)(=O)Nc2ccc3c(c2)C(=O)N([C@H](C)CO)C[C@H](C)[C@H](CN(C)C(=O)Nc2ccc(C(F)(F)F)cc2)OCCCC[C@@H](C)O3)cc1	T cruzi HTS 65
C=CCOC(=O)[C@@H]1[C@H]2C(=O)O[C@H](c3ccccc3)[C@H](c3ccccc3)N2[C@H](c2ccc(OCCOC(=O)[C@H]3C[C@H]4C(=O)N5CCC[C@H]5C(=O)N4[C@H]3c3ccc(O)cc3)cc2)[C@@]12C(=O)Nc1ccccc12	none (no result: INS-1E ATP HTS, T cruzi HTS)
Cc1ccc(S(=O)(=O)Nc2ccc3c(c2)C(=O)N([C@@H](C)CO)C[C@@H](C)[C@@H](CN(C)C(=O)Nc2ccc(C(F)(F)F)cc2)O3)cc1	T cruzi HTS 68
COc1ccc(S(=O)(=O)N(C)C[C@@H]2Oc3c(NC(=O)c4nc5ccccc5s4)cccc3C(=O)N([C@H](C)CO)C[C@H]2C)cc1	none
CCOc1cc(OCC)cc(C(=O)N[C@@H](Cc2ccc(N=[N+]=[N-])cc2)C(=O)OC)c1	none (no result: INS-1E ATP HTS, T cruzi HTS)
COc1ccc(NC(=O)Nc2ccc3c(c2)C(=O)N([C@H](C)CO)C[C@H](C)[C@H](CN(C)Cc2ccc(Cl)c(Cl)c2)OCCCC[C@H](C)O3)cc1	none (no result: INS-1E ATP HTS, T cruzi HTS)
Cc1ccc(S(=O)(=O)Nc2ccc3c(c2)C(=O)N([C@H](C)CO)C[C@H](C)[C@H](CN(C)Cc2ccc(Cl)c(Cl)c2)OCCCC[C@@H](C)O3)cc1	T cruzi HTS 77 (no result: A1 apoptosis 2)
COc1ccc(S(=O)(=O)Nc2ccc3c(c2)CC(=O)N([C@H](C)CO)C[C@H](C)[C@@H](CN(C)Cc2ccc(Cl)c(Cl)c2)O3)cc1	none (no result: INS-1E ATP HTS, T cruzi HTS)
[O-]/[N+](=N\OCCBr)N1CCCC1	none (no result: INS-1E ATP HTS, T cruzi HTS)
OC[C@@H]1[C@H]2c3ccccc3OC1(CO)N=C1SCc3ccccc3CN12	none (no result: INS-1E ATP HTS, T cruzi HTS)
Cc1ccc(S(=O)(=O)Nc2ccc3c(c2)C(=O)N([C@H](C)CO)C[C@@H](C)[C@@H](CN(C)Cc2ccc(Cl)c(Cl)c2)O3)cc1	none (no result: A1 apoptosis 2)
O=C(CCCCCCC(=O)Nc1ccccc1O)N/N=C/c1ccc[nH]1	none
